One data set concerns PKC. Kind of data set: PepTag non-radioactive PKC assay. The following applies: read-out: IC50 value, PKC; mean ± standard deviation, triplicate. The data set is classed as biochemical.
A short description of data set [1]: Distribution of compound in tissues and plasma after chronic oral administration. Type of data set: in vivo. The following applies: CD1 mice, oral gavage 5 mg/Kg daily for 75 days, n = 4. The essentials: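 CD1 mice: four treated, two untreated. Test compound was given by oral gavage at 5 mg/Kg once daily for 75 days. Brain, pancreas, liver, kidney, lung and plasma were then assayed for the compound by a previously reported procedure. Levels are in µM as mean ± standard deviation; ND = not detectable.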

The test system of data set [2] is liver transaminases, aspartate aminotransferase (AST) and alanine transaminase (ALT). As to the kind of experiment: Plasma liver transaminase. Type of data set: in vivo. The following applies: mice, 5 mg/kg daily by oral gavage for 75 days, vs control mice.

Results on four compounds are retold here after PMC4110911 (Bioorganic & medicinal chemistry letters, 2014).

One may read the IC50 as the concentration that inhibits the measured activity by half. Consider `COc1cc(NCCCN)c2nccc(C)c2c1Oc1cccc(C(F)(F)F)c1` [Compound 1], for which the IC50 in the data set with PKC was […].
As to `COc1cc(NCc2ccc(O)cc2)c2nccc(C)c2c1Oc1cccc(C(F)(F)F)c1` [Compound 3], in the data set on PKC, the IC50 was found to be 240 ± 21.2 µM. In data set [1], the “Concentration of 3, Kidney” value came out at 16.1 ± 2.1 µM; the “Concentration of 3, Liver” value was found to be 7.1 ± 0.6 µM; the “Concentration of 3, Pancreases” value is 26.5 ± 6.6 µM; the “Concentration of 3, Plasma” value was determined as 4.5 ± 0.3 µM. For the same compound, in data set [2], the “ALT enzyme activity in plasma” value is listed as “No significant difference” and the “AST enzyme activity in plasma” value is reported as “No significant difference”.
Turning to `COc1cc(NCc2cccc3cccnc23)c2nccc(C)c2c1Oc1cccc(C(F)(F)F)c1` [Compound 7], in the data set with PKC, the IC50 was 400 ± 13.7 µM.
In the case of `CN[C@@H]1C[C@H]2O[C@@](C)([C@@H]1OC)n1c3ccccc3c3c4c(c5c6ccccc6n2c5c31)C(=O)NC4` [Staurosporine, reference compound], in the data set with PKC, the IC50 amounted to […].
